Bioassay records: PubChem, The Scripps Research Institute Molecular Screening Center
A selection: hits, their analogues and other compounds. The true share with any hit is near 2.6%.
HTR1A agonist – activates the human 5-HT1a serotonin receptor. P08908. CHO 5-HT1a Ga15 NFAT-bla reporter, FRET ratio; 0% basal, 100% maximal reference agonist. activation, % at 10 µM. 65,000 tested, 0.56% active. AID 567;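 active = activation above the screen-wide mean activation plus 3 SD, cut at about 19% in these data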;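 also: 0% = DMSO wells and 100% = 5-CT at EC100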
HTR1E agonist – activates the human 5-HT1E serotonin receptor; P28566; CHO 5-HT1E Ga15 NFAT-bla reporter, FRET; 0% DMSO wells, 100% control agonist wells; activation, % at 6 µM; 65,000 tested, 0.69% active; AID 574;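 active = activation above a set limit, the screen-wide mean activation plus 3 SD, cut at about 8.5% in these data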;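 also: 100% = positive control agonist at 1 µM giving full maximal response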
Target sequence (P28566 whole entry, looked up): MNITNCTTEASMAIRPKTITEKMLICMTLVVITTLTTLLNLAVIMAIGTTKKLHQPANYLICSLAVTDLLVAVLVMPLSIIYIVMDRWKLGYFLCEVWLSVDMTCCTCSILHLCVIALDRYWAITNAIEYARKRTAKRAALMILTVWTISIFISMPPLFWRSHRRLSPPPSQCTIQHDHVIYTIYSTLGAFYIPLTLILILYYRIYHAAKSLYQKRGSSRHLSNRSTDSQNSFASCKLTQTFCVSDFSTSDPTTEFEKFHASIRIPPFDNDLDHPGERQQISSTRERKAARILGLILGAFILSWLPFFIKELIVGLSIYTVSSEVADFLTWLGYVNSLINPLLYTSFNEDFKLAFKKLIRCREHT
5HT1E antag – blocks the human 5-HT1E serotonin receptor | inhibition, % at 6 µM | P28566 | 65,000 tested, 0.99% active | CHO 5-HT1E Ga15 NFAT-bla reporter, FRET, antagonist;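 active = inhibition above a set limit, the mean inhibition across every tested compound plus 3 SD, cut at about 29% in these data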;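 also: signal is the 460 over 535 nm emission ratio of beta-lactamase substrate; 0% = agonist plus DMSO wells and 100% = wells without agonist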
S1P3 ag – agonists of human S1P3 receptor | S1P3 NFAT-BLA reporter cells, agonism, FRET ratio; relative to 1 µM S1P, basal subtracted | activation, % at 4.5 µM | 60,000 tested, 0.1% active;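 active = activation above the screen-wide mean plus 3 SD, cut at about 4.5% in these data, passing the limit was not always enough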
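Material: Human S1P3 NFAT-BLA reporter CHO cells | Incubation: Overnight plating, 4 h compound 37 °C, 2 h substrate RT | Signal: FRET β-lactamase substrate fluorescence, excitation 405 nm, 460/535 nm emission ratio, background-subtracted | Compound: 4.5 µM final, single dose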
5-HT1A blocker – 5-HT1a (human) receptor antagonism. P08908. CHO 5-HT1a Ga15 NFAT-bla reporter, antagonist mode. inhibition, % at 10 µM. 62,000 tested, 0.68% active. AID 612;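 active = inhibition above the mean of all tested compounds plus 3 SD, cut at about 43% in these data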;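 also: receptor stimulated by 5-CT agonist at 100 nM near EC80; beta-lactamase reporter measured by ratiometric fluorescence of a cleavable substrate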
* hit, by the source's call.

For CCNc1c2c3c(cccc3n(C)c1=O)C(=O)c1ccccc1-2 the results were HTR1A agonist 3, HTR1E agonist 32*, 5HT1E antag 21, S1P3 ag -1 and 5-HT1A blocker 11.
Screening CCOc1ccc(OCC)c(N=c2oc3c(C)ncc(CO)c3cc2C(N)=O)c1 returned HTR1A agonist 0, HTR1E agonist 0, 5HT1E antag -3, S1P3 ag -1 and 5-HT1A blocker -6.
Screening O=C(O)c1ccccc1C(=O)N1CC=C(c2ccccc2)CC1 returned HTR1A agonist 7, HTR1E agonist 12*, 5HT1E antag -5, S1P3 ag 0 and 5-HT1A blocker 1.
COC(=O)c1ccc(OCCn2cnc3ccccc3c2=O)cc1 was read as HTR1A agonist -3, HTR1E agonist 0, 5HT1E antag 2, S1P3 ag 0 and 5-HT1A blocker -21.
`Cc1ccc(S(=O)(=O)N2CCCSCC2)cc1` gave HTR1A agonist 49*, HTR1E agonist 0, 5HT1E antag -5, S1P3 ag 1 and 5-HT1A blocker 3.
CC1CCN(C(=O)CSc2nc3cccnc3n2C)CC1 was read as HTR1A agonist 89*, HTR1E agonist -1, 5HT1E antag 6, S1P3 ag -1 and 5-HT1A blocker -12.
Cc1ccc(-c2nc(NC(=O)CSc3nnnn3-c3ccccc3)ns2)cc1 was read as HTR1A agonist 2, HTR1E agonist 0, 5HT1E antag -15, S1P3 ag -1 and 5-HT1A blocker 50*.
For C#CCOc1nc(OCC#C)nc(OCC#C)n1 the results were HTR1A agonist -1, HTR1E agonist 0, 5HT1E antag -6, S1P3 ag -1 and 5-HT1A blocker -10.
`COC(=O)c1ccc(C(=O)OC)c(NC(=O)CSc2nc(-c3ccco3)cc(C(F)(F)F)n2)c1` gave HTR1A agonist 0, HTR1E agonist -1, 5HT1E antag 0, S1P3 ag 0 and 5-HT1A blocker -6.
For O=C(O)c1c(Cl)c(Cl)c(Cl)c(Cl)c1C(=O)N1CCOCC1 the results were HTR1A agonist 0, HTR1E agonist 0, 5HT1E antag -2, S1P3 ag 0 and 5-HT1A blocker -1.
Cc1oc(-c2ccc(Cl)cc2)nc1CN1CCCC(C(=O)NCCCN2CCOCC2)C1 (stereo not given) was read as HTR1A agonist -4, HTR1E agonist 23*, 5HT1E antag -3, S1P3 ag -1 and 5-HT1A blocker 0.
For COc1cc(OC)cc(C(=O)Nc2ccc(-n3cnnn3)c(C)c2)c1 the results were HTR1A agonist -5, HTR1E agonist 36*, 5HT1E antag 22, S1P3 ag 0 and 5-HT1A blocker 17.
`COc1cccc(CN(Cc2ccco2)C(c2ccc(F)cc2)c2nnnn2C(C)(C)C)c1` (stereo not given) gave HTR1A agonist -3, HTR1E agonist -1, 5HT1E antag 1, S1P3 ag -2 and 5-HT1A blocker 46*.
Screening CCOC(=O)c1ccc(N=c2sc(C(=O)OC)cc(=O)n2C2CC2)cc1 returned HTR1A agonist 1, HTR1E agonist 1, 5HT1E antag 2, S1P3 ag 1 and 5-HT1A blocker -13.
`CCCC(=O)Nc1cccc(NC(=O)c2ccc3c(c2)OCO3)c1` gave HTR1A agonist -1, HTR1E agonist 14*, 5HT1E antag 3, S1P3 ag -1 and 5-HT1A blocker 5.
O=C1CCCc2sc3c(c2N1)CCCCC3 was read as HTR1A agonist 1, HTR1E agonist 11*, 5HT1E antag 2, S1P3 ag 0 and 5-HT1A blocker -1.
CCOC(=O)c1oc2ccccc2c1NC(=O)c1cc(OC)cc(OC)c1 was read as HTR1A agonist -4, HTR1E agonist 112*, 5HT1E antag 15, S1P3 ag 1 and 5-HT1A blocker 20.
Screening CCOc1ccc(C2CC(c3cccc(OC)c3)Nc3ncnn32)cc1 (stereo not given) returned HTR1A agonist -1, HTR1E agonist 0, 5HT1E antag -2, S1P3 ag 0 and 5-HT1A blocker 0.
Screening COC(=O)CN(c1ccc(OC)cc1)S(=O)(=O)c1ccc(OC)c(OC)c1 returned HTR1A agonist 20*, HTR1E agonist 1, 5HT1E antag 4, S1P3 ag 2 and 5-HT1A blocker 0.
Screening CCOC(=O)C1=C(C)NC(=O)NC1c1ccc(OCC(=O)Nc2ccccc2)c(OC)c1 (stereo not given) returned HTR1A agonist 1, HTR1E agonist 89*, 5HT1E antag -1, S1P3 ag -1 and 5-HT1A blocker 14.
For CC(=O)Nc1cccc(Oc2cc(C#N)c(C#N)cc2N2CCCCCC2)c1 the results were HTR1A agonist 1, HTR1E agonist 0, 5HT1E antag 12, S1P3 ag -1 and 5-HT1A blocker -7.
For COc1cc(-c2c(C#N)c(N)nc3c2c(C)nn3-c2ccc(C)c(C)c2)cc(OC)c1OC the results were HTR1A agonist -1, HTR1E agonist 1, 5HT1E antag 6, S1P3 ag 0 and 5-HT1A blocker 19.
Screening COc1ccc(C(=O)N2CCCC(c3nc(-c4ccc(OC)c(OC)c4)no3)C2)c(OC)c1 (stereo not given) returned HTR1A agonist 20*, HTR1E agonist 0, 5HT1E antag -4, S1P3 ag -1 and 5-HT1A blocker -11.
Screening Cn1c(=O)cc(OCCCC(=O)NCCCN2CCN(Cc3ccccc3)CC2)c2ccccc21 returned HTR1A agonist -2, HTR1E agonist 4, 5HT1E antag -4, S1P3 ag -1 and 5-HT1A blocker -3.
`COc1cccc(-n2c(SCC(=O)NCCC3=CCCCC3)nc3n[nH]c(C)c3c2=N)c1` gave HTR1A agonist 0, HTR1E agonist 1, 5HT1E antag -8, S1P3 ag 0 and 5-HT1A blocker -13.
For COC(=O)Cc1c(C)c2c(O)cc(C)cc2oc1=O the results were HTR1A agonist 134*, HTR1E agonist -1, 5HT1E antag -9, S1P3 ag -1 and 5-HT1A blocker -4.
O=C(Cn1c(NCCCO)nc2ccccc21)c1ccco1 was read as HTR1A agonist 2, HTR1E agonist -1, 5HT1E antag 13, S1P3 ag -1 and 5-HT1A blocker 2.
c1csc(-c2csc3nc(CN4CCOCC4)nc(NCc4ccc5c(c4)OCO5)c23)c1 was read as HTR1A agonist -1, HTR1E agonist 0, 5HT1E antag 7, S1P3 ag -1 and 5-HT1A blocker 52*.
`COc1cccc(OCCOc2c(OC)cccc2OC)c1` gave HTR1A agonist -1, HTR1E agonist 0, 5HT1E antag 2, S1P3 ag -1 and 5-HT1A blocker 8.
`CCc1cc2c(=O)c(-c3nc4ccccc4n3C)c(COCC(=O)O)oc2cc1O` gave HTR1A agonist -5, HTR1E agonist -1, 5HT1E antag -3, S1P3 ag -2 and 5-HT1A blocker -8.
c1ccc2c(c1)oc1c(N3CCN(Cc4ccc5c(c4)OCO5)CC3)ncnc12 was read as HTR1A agonist 63*, HTR1E agonist 0, 5HT1E antag -10, S1P3 ag -1 and 5-HT1A blocker 29.
